# Source: ChEMBL document CHEMBL3352635 (Bioorg Med Chem Lett, 2014)
# Active and inactive are the calls of the source. The rule behind the calls is not given here.
# Key:
# Rattus norvegicus [1] = test: Antiplatelet activity in Sprague-Dawley rat assessed as inhibition of TXB2 formation at 44.82 mg/kg, po od after 7 days by EIA relative to vehicle-treated control; type: functional; conditions: 168 h
# Summary of the method: (§1)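 Sprague–Dawley rats dosed orally once daily for 7 days with aspirin 30 mg/kg or prodrug 44.82 mg/kg (equimolar), with vehicle 1 ml/kg as control. Serum TXB2 levels estimated. Inhibition expressed as % reduction versus vehicle.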
# [2] = Stability of the compound assessed as compound remaining at RT after 3 days; type: physicochemical; conditions: read-out: Stability
# [3] = Half life in simulated gastric fluid at pH 1.2 by HPLC analysis; type: ADME
# Summary of the method: (§2)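 Compounds incubated at 37 °C in simulated gastric fluid (pH 1.2), simulated intestinal fluid (pH 6.8) or 100% human plasma for up to 180 min. […] Half-life estimated from the decay.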
# [4] = Metabolic stability in simulated gastric fluid assessed as compound remaining at pH 1.2 after 40 mins by HPLC analysis; type: ADME; conditions: read-out: Stability; summary of the method: as §2
# [5] = Stability of the compound assessed as compound remaining at 50 degC after 2 days; type: physicochemical; conditions: read-out: Stability
# [6] = Metabolic stability in simulated gastric fluid assessed as compound remaining at pH 1.2 after 20 mins by HPLC analysis; type: ADME; conditions: read-out: Stability; summary of the method: as §2
# [7] = Metabolic stability in simulated intestinal fluid assessed as compound remaining at pH 6.8 after 10 mins by HPLC analysis; type: ADME; conditions: read-out: Stability; summary of the method: as §2
# [8] = Half life in human plasma by HPLC analysis; type: ADME, cell-free; summary of the method: as §2
# [9] = Metabolic stability in simulated gastric fluid assessed as compound remaining at pH 1.2 after 60 mins by HPLC analysis; type: ADME; conditions: read-out: Stability; summary of the method: as §2
# [10] = Metabolic stability in simulated intestinal fluid assessed as compound remaining at pH 6.8 after 20 mins by HPLC analysis; type: ADME; conditions: read-out: Stability; summary of the method: as §2
# [11] = Metabolic stability in simulated intestinal fluid assessed as compound remaining at pH 6.8 after 5 mins by HPLC analysis; type: ADME; conditions: read-out: Stability; summary of the method: as §2
# [12] = Stability of the compound assessed as compound remaining at RT after 18 days; type: physicochemical; conditions: read-out: Stability
# [13] = AUC in Sprague-Dawley rat at 44.83 mg/kg, po; type: ADME, organism-based; set-up: dose 44.83 mg/kg, route oral; conditions: plasma
# Summary of the method: (§3)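 Plasma parent-drug concentration followed over time up to 8 h. AUC in µg*h/mL from the concentration–time profile. Cmax and Tmax taken from the profile.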
# [14] = Metabolic stability in simulated intestinal fluid assessed as compound remaining at pH 6.8 after 60 mins by HPLC analysis; type: ADME; conditions: read-out: Stability; summary of the method: as §2
# [15] = Stability of the compound assessed as compound remaining at RT measured immediately; type: physicochemical; conditions: read-out: Stability
# Summary of the method: (§4)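 Solid-state storage stability at room temperature and at 50 °C, followed for up to 1 month (25 days for one compound). Remaining compound measured, along with the amounts of parent drug and salicylic acid generated.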
# [16] = Stability of the compound assessed as compound remaining at 50 degC measured immediately; type: physicochemical; conditions: read-out: Stability; summary of the method: as §4
# [17] = Metabolic stability in simulated intestinal fluid assessed as compound remaining at pH 6.8 measured immediately by HPLC analysis; type: ADME; conditions: read-out: Stability; summary of the method: as §2
# Rattus norvegicus [18] = test: Toxicity in rat assessed as gastric lesion and ulcer area at 298.8 mg/kg, po after 5 hrs; type: organism-based, Stomach; set-up: dose 298.8 mg/kg, route oral; conditions: in vivo
# Rattus norvegicus [19] = test: Antiinflammatory activity in Sprague-Dawley rat assessed as plasma nitrate/nitrite AUC at 14.94 mg/kg, po by Griess assay (reference value: 371.1 uM.h); type: functional, organism-based; set-up: dose 14.94 mg/kg
# Summary of the method: (§5)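 Sprague–Dawley rats given compounds orally, with vehicle-dosed controls. […] Plasma nitrate/nitrite (NOx) measured by the Griess method as an indirect measure of NO released, over 8 h (sampling included 1, 2, 4 and 6 h). Plasma nitrate/nitrite AUC in µM*h.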
# [20] = Metabolic stability in simulated gastric fluid assessed as compound remaining at pH 1.2 after 5 mins by HPLC analysis; type: ADME; conditions: read-out: Stability; summary of the method: as §2
# [21] = Metabolic stability in simulated gastric fluid assessed as compound remaining at pH 1.2 measured immediately by HPLC analysis; type: ADME; conditions: read-out: Stability; summary of the method: as §2
# [22] = Metabolic stability in simulated gastric fluid assessed as compound remaining at pH 1.2 after 10 mins by HPLC analysis; type: ADME; conditions: read-out: Stability; summary of the method: as §2
# Rattus norvegicus [23] = test: Antiinflammatory activity in Sprague-Dawley rat assessed as plasma nitrate/nitrite at 14.94 mg/kg, po up to 8 hrs; type: functional; summary of the method: as §5
# [24] = Metabolic stability in simulated gastric fluid assessed as compound remaining at pH 1.2 after 2 mins by HPLC analysis; type: ADME; conditions: read-out: Stability; summary of the method: as §2
# [25] = Metabolic stability in simulated intestinal fluid assessed as compound remaining at pH 6.8 after 120 mins by HPLC analysis; type: ADME; conditions: read-out: Stability; summary of the method: as §2
# [26] = Half life in simulated intestinal fluid at pH 6.8 by HPLC analysis; type: ADME; summary of the method: as §2
# [27] = Stability of the compound assessed as compound remaining at RT after 1 month; type: physicochemical; conditions: read-out: Stability; summary of the method: as §4
# [28] = AUC in Wistar rat at 44.83 mg/kg, po; type: ADME, organism-based; set-up: dose 44.83 mg/kg, route oral; conditions: plasma
# Summary of the method: (§6)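 Single oral dosing in Wistar rats to compare […]. Aspirin at 30 mg/kg or the prodrug at 44.83 mg/kg (equimolar to 30 mg/kg aspirin). Plasma aspirin measured over time. AUC in µg*h/mL.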
# [29] = Metabolic stability in simulated intestinal fluid assessed as compound remaining at pH 6.8 after 2 mins by HPLC analysis; type: ADME; conditions: read-out: Stability; summary of the method: as §2
# [30] = Stability of the compound assessed as compound remaining at 50 degC after 1 month; type: physicochemical; conditions: read-out: Stability; summary of the method: as §4
# [31] = Stability of the compound assessed as compound remaining at 50 degC after 5 days; type: physicochemical; conditions: read-out: Stability; summary of the method: as §4
# [32] = Stability of the compound assessed as compound remaining at 50 degC after 25 days; type: physicochemical; conditions: read-out: Drug metabolism; summary of the method: as §4
# [33] = Metabolic stability in simulated gastric fluid assessed as compound remaining at pH 1.2 after 30 mins by HPLC analysis; type: ADME; conditions: read-out: Stability; summary of the method: as §2
# Rattus norvegicus [34] = test: Toxicity in rat assessed as gastric lesion and ulcer area at 138.67 mg/kg, po after 5 hrs; type: organism-based, Stomach; set-up: dose 138.67 mg/kg, route oral; conditions: in vivo
# [35] = Metabolic stability in simulated gastric fluid assessed as compound remaining at pH 1.2 after 15 mins by HPLC analysis; type: ADME; conditions: read-out: Stability; summary of the method: as §2
# [36] = Stability of the compound assessed as compound remaining at RT after 25 days; type: physicochemical; conditions: read-out: Drug metabolism; summary of the method: as §4
# Rattus norvegicus [37] = test: Antiinflammatory activity in Sprague-Dawley rat assessed as plasma nitrate/nitrite at 41.60 mg/kg, po after 1 hr; type: functional; conditions: dose 41.6 mg/kg; summary of the method: as §5
# Rattus norvegicus [38] = test: Antiinflammatory activity in Sprague-Dawley rat assessed as plasma nitrate/nitrite AUC at 41.60 mg/kg, po by Griess assay (reference value: 371.1 uM.h); type: functional, organism-based; set-up: dose 41.6 mg/kg; summary of the method: as §5
# Rattus norvegicus [39] = test: Antiinflammatory activity in Sprague-Dawley rat assessed as plasma nitrate/nitrite at 41.60 mg/kg, po after 4 hrs; type: functional, organism-based; set-up: dose 41.6 mg/kg; summary of the method: as §5
# Rattus norvegicus [40] = test: Antiinflammatory activity in Sprague-Dawley rat assessed as plasma nitrate/nitrite at 41.60 mg/kg, po after 2 hrs; type: functional; conditions: dose 41.6 mg/kg; summary of the method: as §5
# Rattus norvegicus [41] = test: Antiinflammatory activity in Sprague-Dawley rat assessed as plasma nitrate/nitrite at 41.60 mg/kg, po after 6 hrs relative to control; type: functional, organism-based; set-up: dose 41.6 mg/kg; summary of the method: as §5
# Rattus norvegicus [42] = test: Toxicity in rat assessed as gastric lesion and ulcer area at 200 mg/kg, po after 5 hrs; type: organism-based, Stomach; set-up: dose 200 mg/kg, route oral; conditions: in vivo
# [43] = AUC in Sprague-Dawley rat at 30 mg/kg, po; type: ADME, organism-based; set-up: dose 30 mg/kg, route oral; conditions: plasma; summary of the method: as §3
# Rattus norvegicus [44] = test: Antiplatelet activity in Sprague-Dawley rat assessed as inhibition of TXB2 formation at 30 mg/kg, po od after 7 days by EIA relative to vehicle-treated control; type: functional; conditions: 168 h; summary of the method: as §1
# [45] = AUC in Wistar rat at 30 mg/kg, po; type: ADME, organism-based; set-up: dose 30 mg/kg, route oral; conditions: plasma; summary of the method: as §6
# [46] = Metabolic stability in simulated gastric fluid assessed as chlorambucil level; type: ADME, tissue-based, Stomach; conditions: simulated gi fluid
smiles,measurement,setting,value
CC(=O)Oc1ccccc1C(=O)OC(C)O[N+](=O)[O-] (centres undefined),inhibition in vivo at 44.82 mg/kg,Rattus norvegicus [1],72.6%
same,remaining at 72 h,[2],98.9%
same,half-life,[3],< 10 min
same,remaining at 40 min,[4],12%
same,remaining at 48 h,[5],98.8%
same,remaining at 20 min,[6],14%
same,remaining at 10 min,[7],52%
same,half-life,[8],< 5 min
same,remaining at 1 h,[9],0%
same,remaining at 20 min,[10],32%
same,remaining at 5 min,[11],82%
same,remaining at 432 h,[12],99%
same,AUC,[13],89800 ng·h/mL
same,remaining at 1 h,[14],4%
same,remaining at 0 days,[15],99.1%
same,remaining at 0 days,[16],99.1%
same,remaining at 0 min,[17],100%
same,Activity,Rattus norvegicus [18],1 mm2
same,AUC,Rattus norvegicus [19],1480 µM·h
same,remaining at 5 min,[20],65%
same,remaining at 0 min,[21],100%
same,remaining at 10 min,[22],45%
same,Activity,Rattus norvegicus [23],180 µM
same,remaining at 2 min,[24],78%
same,remaining at 2 h,[25],0%
same,half-life,[26],< 15 min
same,remaining at 730.5 h,[27],98.6%
same,AUC,[28],398000 ng·h/mL
same,remaining at 2 min,[29],91%
same,remaining at 730.5 h,[30],88.3%
same,remaining at 120 h,[31],98.2%
COc1ccc2cc([C@H](C)C(=O)OC(C)O[N+](=O)[O-])ccc2c1 (some centres undefined),remaining at 600 h,[32],99%
same,half-life,[3],< 30 min
same,remaining at 1 h,[9],0%
same,remaining at 0 days,[15],99.1%
same,remaining at 0 days,[16],99.1%
same,remaining at 0.5 h,[33],33%
same,Activity,Rattus norvegicus [34],39 mm2
same,remaining at 5 min,[20],85%
same,remaining at 0 min,[21],100%
same,remaining at 10 min,[22],75%
same,remaining at 0.25 h,[35],65%
same,remaining at 600 h,[36],98.9%
same,Activity,Rattus norvegicus [37],150 µM
same,AUC,Rattus norvegicus [38],687 µM·h
same,Activity,Rattus norvegicus [39],inactive
same,Activity,Rattus norvegicus [40],120 µM
same,Activity,Rattus norvegicus [41],inactive
CC(=O)Oc1ccccc1C(=O)O [ASPIRIN],Activity,Rattus norvegicus [42],93 mm2
same,AUC,[43],91100 ng·h/mL
same,inhibition in vivo at 30 mg/kg,Rattus norvegicus [44],76%
same,AUC,[45],437000 ng·h/mL
CCCC(OC(=O)c1ccccc1OC(C)=O)O[N+](=O)[O-] (centres undefined),AUC,[13],73500 ng·h/mL
CC(OC(=O)CCCc1ccc(N(CCCl)CCCl)cc1)O[N+](=O)[O-] (centres undefined),t1/2,[46],< 5 min
